In brackets after ≈: the same amount, converted by molar mass.

Common to all, as to format: functional
The test system of experiment [1] is Mycobacterium tuberculosis. Put plainly: Antimycobacterial activity against Mycobacterium tuberculosis H37Rv ATCC 27294 by alamar blue assay. Put shortly:
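Microplate Alamar Blue Assay; MIC is the lowest concentration giving ≥90% reduction in fluorescence relative to the mean of replicate bacterium-only controls. MDR strain 6133 is resistant to isoniazid and rifampicin.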
A general note: The colour change of resazurin is a common sign of viable cells or microbes.

Experiment [2] deals with Enterococcus faecalis. Kind of experiment: Antibacterial activity against Enterococcus faecalis 14-2 after 18 to 24 hrs. Put shortly: (§1)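 MIC by standard NCCLS reference procedure (M100-S11); lowest concentration of compound inhibiting visible bacterial growth after incubation at 35 °C for 18–24 h, read as complete inhibition of growth. Ciprofloxacin, levofloxacin and moxifloxacin run alongside as reference agents.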

Experiment [3] deals with Enterococcus faecium. Put plainly: Antibacterial activity against Enterococcus faecium 14-1 after 18 to 24 hrs. Put shortly: as §1
The subject of experiment [4] is Enterococcus faecium. Kind of experiment: Antibacterial activity against Enterococcus faecium 14-2 after 18 to 24 hrs. Put shortly: as §1
The subject of experiment [5] is Enterococcus faecium. Put plainly: Antibacterial activity against Enterococcus faecium 14-5 after 18 to 24 hrs. Put shortly:
as §1

Experiment [6] deals with Enterococcus faecium. Kind of experiment: Antibacterial activity against Enterococcus faecium 14-6 after 18 to 24 hrs. Put shortly: as §1
The test system of experiment [7] is Escherichia coli. Kind of experiment: Antibacterial activity against ESBL-positive Escherichia coli 14-1 after 18 to 24 hrs. Put shortly:
as §1

The subject of experiment [8] is Escherichia coli. Kind of experiment: Antibacterial activity against ESBL-positive Escherichia coli 14-2 after 18 to 24 hrs. Put shortly:
as §1

Experiment [9] relates to Escherichia coli. Kind of experiment: Antibacterial activity against Escherichia coli 14-1 after 18 to 24 hrs. Put shortly: as §1
For experiment [10], the system named is Escherichia coli. Kind of experiment: Antibacterial activity against Escherichia coli 14-2 after 18 to 24 hrs. Put shortly: as §1
Experiment [11] relates to Klebsiella pneumoniae. Put plainly: Antibacterial activity against ESBL-positive Klebsiella pneumoniae 14-17 after 18 to 24 hrs. Put shortly:
as §1

For experiment [12], the system named is Klebsiella pneumoniae. Kind of experiment: Antibacterial activity against ESBL-positive Klebsiella pneumoniae 14-19 after 18 to 24 hrs. Put shortly: as §1
Experiment [13] has as its system Klebsiella pneumoniae. Put plainly: Antibacterial activity against Klebsiella pneumoniae 14-1 after 18 to 24 hrs. Put shortly: as §1
For experiment [14], the system named is Klebsiella pneumoniae. Kind of experiment: Antibacterial activity against Klebsiella pneumoniae 14-2 after 18 to 24 hrs. Put shortly:
as §1

For experiment [15], the system named is Klebsiella pneumoniae. Put plainly: Antibacterial activity against Klebsiella pneumoniae 14-3 after 18 to 24 hrs. Put shortly:
as §1

In experiment [16] the test system is Klebsiella pneumoniae. Put plainly: Antibacterial activity against Klebsiella pneumoniae 14-4 after 18 to 24 hrs. Put shortly:
as §1

The test system of experiment [17] is Staphylococcus aureus. Put plainly: Antibacterial activity against Staphylococcus aureus CMCC 26003 after 18 to 24 hrs. Put shortly:
as §1

Experiment [18] concerns Staphylococcus aureus. Put plainly: Antibacterial activity against methicillin-sensitive Staphylococcus aureus 14-1 after 18 to 24 hrs. Put shortly:
as §1

Experiment [19] deals with Staphylococcus aureus. Put plainly: Antibacterial activity against methicillin-sensitive Staphylococcus aureus 14-2 after 18 to 24 hrs. Put shortly:
as §1

Experiment [20] deals with Staphylococcus aureus. Kind of experiment: Antibacterial activity against methicillin-sensitive Staphylococcus aureus 14-3 after 18 to 24 hrs. Put shortly:
as §1

The test system of experiment [21] is Staphylococcus aureus. Put plainly: Antibacterial activity against methicillin-sensitive Staphylococcus aureus 14-4 after 18 to 24 hrs. Put shortly: as §1
Experiment [22] deals with Staphylococcus aureus. Put plainly: Antibacterial activity against methicillin-resistant Staphylococcus aureus 14-4 after 18 to 24 hrs.
Experiment [23] deals with Staphylococcus aureus. Kind of experiment: Antibacterial activity against methicillin-resistant Staphylococcus aureus 14-5 after 18 to 24 hrs.
For experiment [24], the system named is Staphylococcus epidermidis. Kind of experiment: Antibacterial activity against methicillin-sensitive Staphylococcus epidermidis 14-2 after 18 to 24 hrs. Put shortly:
as §1

For experiment [25], the system named is Staphylococcus epidermidis. Kind of experiment: Antibacterial activity against methicillin-resistant Staphylococcus epidermidis 14-21 after 18 to 24 hrs.
Experiment [26] has as its system Staphylococcus epidermidis. Kind of experiment: Antibacterial activity against methicillin-resistant Staphylococcus epidermidis 14-22 after 18 to 24 hrs.
The test system of experiment [27] is Staphylococcus epidermidis. Kind of experiment: Antibacterial activity against methicillin-resistant Staphylococcus epidermidis 14-37 after 18 to 24 hrs.
Experiment [28] concerns Staphylococcus epidermidis. Kind of experiment: Antibacterial activity against methicillin-resistant Staphylococcus epidermidis 14-39 after 18 to 24 hrs.
Experiment [29] deals with Enterococcus faecalis. Kind of experiment: Antibacterial activity against Enterococcus faecalis 14-1 after 18 to 24 hrs. Put shortly:
as §1

Experiment [30] deals with Klebsiella pneumoniae. Put plainly: Antibacterial activity against ESBL-positive Klebsiella pneumoniae 14-18 after 18 to 24 hrs. Put shortly:
as §1

Experiment [31] has as its system Pseudomonas aeruginosa. Put plainly: Antibacterial activity against Pseudomonas aeruginosa ATCC 27853 after 18 to 24 hrs. Put shortly: as §1
In experiment [32] the test system is Pseudomonas aeruginosa. Kind of experiment: Antibacterial activity against Pseudomonas aeruginosa 14-9 after 18 to 24 hrs. Put shortly:
as §1

In experiment [33] the test system is Pseudomonas aeruginosa. Put plainly: Antibacterial activity against Pseudomonas aeruginosa 14-14 after 18 to 24 hrs. Put shortly: as §1
Experiment [34] concerns Pseudomonas aeruginosa. Put plainly: Antibacterial activity against Pseudomonas aeruginosa 14-15 after 18 to 24 hrs. Put shortly:
as §1

Experiment [35] deals with Pseudomonas aeruginosa. Kind of experiment: Antibacterial activity against Pseudomonas aeruginosa 14-16 after 18 to 24 hrs. Put shortly: as §1
Experiment [36] relates to Pseudomonas aeruginosa. Kind of experiment: Antibacterial activity against Pseudomonas aeruginosa 14-19 after 18 to 24 hrs. Put shortly:
as §1

The subject of another experiment is Streptococcus pneumoniae. Kind of experiment: Antibacterial activity against Streptococcus pneumoniae ATCC 19615 after 18 to 24 hrs. Put shortly:
as §1

For orientation: MIC90 means an inhibitory concentration at the 90% level, which refers to growth in some studies and to a panel of isolates in others. A high value points to lower susceptibility. Regarding `NNC(=O)c1ccncc1` [ISONIAZID], the MIC90 in experiment [1] is 0.049 µg/mL (≈ 0.357 µM).
In general, MIC refers to the least concentration at which growth counts as inhibited. As to `C[C@H]1COc2c(N3CCN(C)CC3)c(F)cc3c(=O)c(C(=O)O)cn1c23.C[C@H]1COc2c(N3CCN(C)CC3)c(F)cc3c(=O)c(C(=O)O)cn1c23.O` [LEVOFLOXACIN], the MIC in the experiment with Enterococcus faecalis [2] was found to be 1 µg/mL; in the experiment with Enterococcus faecium [3], 16 µg/mL; in the experiment with Enterococcus faecium [4] it was 32 µg/mL; against Enterococcus faecium [5] it was 64 µg/mL; against Enterococcus faecium [6], 64 µg/mL; against Escherichia coli [7], 2 µg/mL. Moreover, the minimal inhibitory concentration (MIC) in the experiment with Escherichia coli [8] was found to be 8 µg/mL; against Escherichia coli [9], 4 µg/mL; with Escherichia coli [10] it was 4 µg/mL; in the experiment on Klebsiella pneumoniae [11], 4 µg/mL; against Klebsiella pneumoniae [12], 64 µg/mL; with Klebsiella pneumoniae [13], 16 µg/mL. The MIC with Klebsiella pneumoniae [14] worked out at 8 µg/mL; with Klebsiella pneumoniae [15], 16 µg/mL; against Klebsiella pneumoniae [16], 8 µg/mL; in the experiment on Staphylococcus aureus [17] it was 0.125 µg/mL; against Staphylococcus aureus [18] it was 8 µg/mL; in the experiment on Staphylococcus aureus [19] it was 0.25 µg/mL. The MIC was 0.125 µg/mL in the experiment with Staphylococcus aureus [20]; 0.5 µg/mL in the experiment with Staphylococcus aureus [21]; 64 µg/mL in the experiment with Staphylococcus aureus [22]; 8 µg/mL in the experiment with Staphylococcus aureus [23]; 128 µg/mL in [24]; 64 µg/mL in [25]. In addition, the MIC in [26] was 32 µg/mL; in [27] it was 64 µg/mL; in experiment [28] it was 64 µg/mL; against Enterococcus faecalis [29] it was 128 µg/mL.
With `COc1c(N2C[C@@H]3CCCN[C@@H]3C2)c(F)cc2c(=O)c(C(=O)O)cn(C3CC3)c12` [MOXIFLOXACIN], the MIC came to 0.5 µg/mL (≈ 1.25 µM) against Enterococcus faecalis [2]; 8 µg/mL (≈ 19.9 µM) with Enterococcus faecium [3]; 8 µg/mL (≈ 19.9 µM) in the experiment on Enterococcus faecium [5]; 8 µg/mL (≈ 19.9 µM) in the experiment on Enterococcus faecium [6]; 8 µg/mL (≈ 19.9 µM) against Klebsiella pneumoniae [11]; 1 µg/mL (≈ 2.49 µM) in the experiment on Klebsiella pneumoniae [30]. Besides, the minimum inhibitory concentration (MIC) with Klebsiella pneumoniae [12] was 64 µg/mL (≈ 159 µM); with Klebsiella pneumoniae [13], 8 µg/mL (≈ 19.9 µM); against Klebsiella pneumoniae [14] it was 16 µg/mL (≈ 39.9 µM); in the experiment on Klebsiella pneumoniae [15] it was 32 µg/mL (≈ 79.7 µM); with Klebsiella pneumoniae [16], 16 µg/mL (≈ 39.9 µM); in the experiment on Pseudomonas aeruginosa [31], 2 µg/mL (≈ 4.98 µM). Moreover, the minimum inhibitory concentration (MIC) against Pseudomonas aeruginosa [32] is 4 µg/mL (≈ 9.96 µM); in the experiment with Pseudomonas aeruginosa [33], 16 µg/mL (≈ 39.9 µM); against Pseudomonas aeruginosa [34], 16 µg/mL (≈ 39.9 µM); with Pseudomonas aeruginosa [35], 8 µg/mL (≈ 19.9 µM); with Pseudomonas aeruginosa [36], 1 µg/mL (≈ 2.49 µM); against Staphylococcus aureus [17], 0.06 µg/mL (≈ 0.149 µM). Besides, the MIC against Staphylococcus aureus [18] is 4 µg/mL (≈ 9.96 µM); against Staphylococcus aureus [19], 0.06 µg/mL (≈ 0.149 µM); in the experiment on Staphylococcus aureus [20] it was < 0.008 µg/mL; with Staphylococcus aureus [21], < 0.008 µg/mL; against Staphylococcus aureus [22], 16 µg/mL (≈ 39.9 µM); with Staphylococcus aureus [23] it was 8 µg/mL (≈ 19.9 µM). The MIC in [24] stood at 32 µg/mL (≈ 79.7 µM); in experiment [25], 32 µg/mL (≈ 79.7 µM); in experiment [26] it was 8 µg/mL (≈ 19.9 µM); in experiment [27], 8 µg/mL (≈ 19.9 µM); in experiment [28], 8 µg/mL (≈ 19.9 µM); in the experiment on Streptococcus pneumoniae it was 0.015 µg/mL (≈ 0.0374 µM). In the experiment with Enterococcus faecalis [29], this compound showed an MIC of 32 µg/mL (≈ 79.7 µM).
Regarding `CO[C@H]1/C=C/O[C@@]2(C)Oc3c(C)c(O)c4c(O)c(c(/C=N/N5CCN(C)CC5)c(O)c4c3C2=O)NC(=O)/C(C)=C\C=C\[C@H](C)[C@H](O)[C@@H](C)[C@@H](O)[C@@H](C)[C@H](OC(C)=O)[C@@H]1C` [RIFAMPIN], the MIC90 in experiment [1] amounted to 0.05 µg/mL (≈ 0.0608 µM).

(Values after ChEMBL document CHEMBL3632558, “Synthesis, antimycobacterial and antibacterial activity of l-[(1R,2S)-2-fluorocyclopropyl]naphthyridone derivatives containing an oxime-functionalized pyrrolidine moiety” (2015).)
